From ChEMBL document CHEMBL4627300, “Discovery of 1,8-naphthyridin-2-one derivative as a potent and selective sphingomyelin synthase 2 inhibitor” (Bioorg Med Chem, 2020)
pIC50: −log10 of the molar value. Values after ≈ are worked out from the molar mass of the structure shown. Active and inactive are the calls of the source. The calls are words filed in the database; no cut-off is given here.

Legend:
[1] = target: T1, Phosphatidylcholine:ceramide cholinephosphotransferase 2 (Mus musculus, UniProt Q9D4B1); assay: Inhibition of mouse recombinant C-terminal FLAG-tagged SMS2 expressed in mammalian expression system using C14-phosphatidylcholineD72 and C17-ceramide pre-incubated for 60 mins followed by incubation with substrate for 30 mins measured by RapidFire/MS assay
T1 sequence (Q9D4B1 whole entry): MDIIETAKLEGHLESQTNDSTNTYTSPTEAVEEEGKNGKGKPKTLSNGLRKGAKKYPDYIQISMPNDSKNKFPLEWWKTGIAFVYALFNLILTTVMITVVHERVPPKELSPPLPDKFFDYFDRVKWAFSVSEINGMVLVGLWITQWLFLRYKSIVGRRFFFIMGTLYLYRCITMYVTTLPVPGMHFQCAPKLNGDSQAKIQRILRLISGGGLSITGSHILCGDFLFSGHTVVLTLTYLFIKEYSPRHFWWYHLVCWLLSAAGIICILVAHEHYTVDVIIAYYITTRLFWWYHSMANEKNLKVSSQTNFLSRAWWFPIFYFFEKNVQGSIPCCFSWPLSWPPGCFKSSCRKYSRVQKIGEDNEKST
Outline: (§1)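 C-terminal FLAG-tagged full-length SMS (human SMS1, mouse SMS2, human SMS2) transiently expressed in FreeStyle293 cells for 2 days; total membranes isolated by ultracentrifugation. Enzyme (30 µg/mL) preincubated 60 min with compound, then reacted 30 min at room temperature. Buffer: KCl, 0.1% BSA, 0.03% NP-40 substitute, 1 mM DTT, 10% DMSO. Substrates: 50 µM C14-PC-D72 and 1 µM C17-ceramide. Stopped with 2-propanol/formic acid containing C17-SM internal standard. Product C17-SM-d13 measured by RapidFire SPE and positive SRM MS. % inhibition calculated from peak area ratios against vehicle and no-reaction controls.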

[2] = target: T2, Phosphatidylcholine:ceramide cholinephosphotransferase 1 (Homo sapiens, UniProt Q86VZ5); assay: Inhibition of human recombinant C-terminal FLAG-tagged SMS1 expressed in mammalian expression system using C14-phosphatidylcholineD72 and C17-ceramide pre-incubated for 60 mins followed by incubation with substrate for 30 mins measured by RapidFire/MS assay; outline: as §1
T2 sequence (Q86VZ5 whole entry): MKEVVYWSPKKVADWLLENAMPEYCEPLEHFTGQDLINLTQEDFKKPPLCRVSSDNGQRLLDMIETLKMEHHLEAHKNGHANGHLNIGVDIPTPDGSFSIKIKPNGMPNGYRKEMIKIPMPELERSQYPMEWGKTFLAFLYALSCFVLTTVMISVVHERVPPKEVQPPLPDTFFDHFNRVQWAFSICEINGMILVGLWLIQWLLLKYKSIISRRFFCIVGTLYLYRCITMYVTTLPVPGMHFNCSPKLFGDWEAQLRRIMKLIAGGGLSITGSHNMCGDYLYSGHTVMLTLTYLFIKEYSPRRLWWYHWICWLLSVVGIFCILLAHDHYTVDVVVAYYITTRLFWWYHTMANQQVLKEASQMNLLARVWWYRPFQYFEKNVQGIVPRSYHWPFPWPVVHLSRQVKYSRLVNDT

[3] = Permeability of compound in buffer solution at pH 7.4 by PAMPA method; format: ADME; settings: read-out: permeability
Outline: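 Membrane permeability measured at pH 7.4.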

[4] = target: T3, Phosphatidylcholine:ceramide cholinephosphotransferase 2 (Homo sapiens, UniProt Q8NHU3); assay: Inhibition of human recombinant C-terminal FLAG-tagged SMS2 expressed in Freestyle293 cell membrane using C14-phosphatidylcholineD72 and C17-ceramide pre-incubated for 60 mins followed by incubation with substrate for 30 mins measured by RapidFire/MS assay; outline: as §1
T3 sequence (Q8NHU3 whole entry): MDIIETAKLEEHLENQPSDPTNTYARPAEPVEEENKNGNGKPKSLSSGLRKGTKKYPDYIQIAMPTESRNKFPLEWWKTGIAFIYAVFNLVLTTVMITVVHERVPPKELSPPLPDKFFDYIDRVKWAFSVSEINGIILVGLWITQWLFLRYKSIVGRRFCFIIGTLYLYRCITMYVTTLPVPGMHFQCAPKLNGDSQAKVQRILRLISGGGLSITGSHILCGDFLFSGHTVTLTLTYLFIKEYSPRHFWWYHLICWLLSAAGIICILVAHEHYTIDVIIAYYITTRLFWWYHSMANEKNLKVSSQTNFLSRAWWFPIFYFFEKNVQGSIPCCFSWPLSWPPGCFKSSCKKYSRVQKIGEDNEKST

[5] = Aqueous solubility of DMSO dissolved compound in buffer solution at pH 6.8 by LC-MS/MS analysis; format: physicochemical
Outline: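 Compound in DMSO added to aqueous buffer at pH 6.8 and incubated. Precipitate removed by filter-plate filtration; dissolved compound in filtrate quantified by LC/MS/MS.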

[6] = Inhibition of SMS (unknown origin); design: species or system Homo sapiens
[7] = Tmax in KK-AY/Ta mouse at 100 mg/kg, po; format: ADME, organism-based; settings: in vivo
Outline: (§2)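 Single 100 mg/kg dose given orally or subcutaneously to KK-Ay/Ta mice. Plasma drug concentration followed to 24 h. […] MRT is the mean residence time.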

Mus musculus [8] = assay: In vivo inhibition of SMS2 in KK-AY/Ta mouse assessed as decrease in hepatic SM (22:00) levels at 100 mg/kg, sc qd for 7 days measured after last dosing by LC/MS analysis; format: functional, organism-based
Outline: (§3)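 Male KK-Ay/Ta mice, 10 weeks old, dosed orally or subcutaneously once or twice daily for 7 days; vehicle-treated controls. Livers removed under anesthesia the morning after the last dose. Tissue homogenized in isopropanol (100 mg/mL) by ball-mill and centrifuged; supernatant SM (22:0) measured by reverse-phase LC/MS.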

Mus musculus [9] = assay: In vivo inhibition of SMS2 in KK-AY/Ta mouse assessed as decrease in hepatic SM (22:00) levels at 100 mg/kg, po qd for 7 days measured after last dosing by LC/MS analysis; format: functional, organism-based; outline: as §3
Mus musculus [10] = assay: In vivo inhibition of SMS2 in KK-AY/Ta mouse assessed as decrease in hepatic SM (22:00) levels at 200 mg/kg, po bid for 7 days measured after last dosing by LC/MS analysis; format: functional, organism-based; outline: as §3
[11] = AUC (0 to 24 hrs) in KK-AY/Ta mouse at 100 mg/kg, po; format: ADME, organism-based; design: dose 100 mg/kg, time < 24 hr, route oral; settings: in vivo; outline: as §2
[12] = Cmax in KK-AY/Ta mouse at 100 mg/kg, po; format: ADME, organism-based; design: dose 100 mg/kg, route oral; settings: in vivo; outline: as §2
[13] = AUC (0 to 24 hrs) in KK-AY/Ta mouse at 100 mg/kg, sc; format: ADME, organism-based; design: time < 24 hr, dose 100 mg/kg, route subcutaneous; settings: in vivo; outline: as §2
[14] = MRT in KK-AY/Ta mouse at 100 mg/kg, po; format: ADME, organism-based; settings: in vivo; outline: as §2
[15] = MRT in KK-AY/Ta mouse at 100 mg/kg, sc; format: ADME, organism-based; settings: in vivo; outline: as §2
Mus musculus [16] = assay: In vivo inhibition of SMS2 in KK-AY/Ta mouse assessed as decrease in hepatic SM (22:00) levels at 200 mg/kg, sc bid for 7 days measured after last dosing by LC/MS analysis; format: functional, organism-based; outline: as §3
[17] = Cmax in KK-AY/Ta mouse at 100 mg/kg, sc; format: ADME, organism-based; design: dose 100 mg/kg, route subcutaneous; settings: in vivo; outline: as §2
[18] = Drug concentration in KK-AY/Ta mouse at 100 mg/kg, po measured upto 24 hrs; format: ADME, organism-based; settings: in vivo, read-out: Drug uptake; outline: as §2
[19] = Tmax in KK-AY/Ta mouse at 100 mg/kg, sc; format: ADME, organism-based; settings: in vivo; outline: as §2
[20] = Drug concentration in KK-AY/Ta mouse at 100 mg/kg, sc measured upto 24 hrs; format: ADME, organism-based; settings: in vivo, read-out: Drug uptake; outline: as §2

## CN(Cc1cc(C(F)(F)F)cc(C(F)(F)F)c1)C(=O)c1c(N2CCCC2)c2ccccc2n(C)c1=O
[1]
  pIC50: 5.96
[2]
  pIC50: < 4.00

## CN(Cc1cc(C(F)(F)F)cc(C(F)(F)F)c1)C(=O)c1c(OCCCC2CCN(C(=O)OC3(C)CC3)CC2)c2cccnc2n(C)c1=O
[1]
  pIC50: 8.52
[3]
  Papp: 72.1 ×10⁻⁶ cm/s
[2]
  pIC50: 6.07
[4]
  pIC50: 7.33
[5]
  solubility kinetic: < 0.3 µg/mL

## CN(Cc1cc(C(F)(F)F)cc(C(F)(F)F)c1)C(=O)c1c(OCCCC2CCCCC2)c2ccccc2n(C)c1=O
[1]
  pIC50: 6.72
[2]
  pIC50: 4.85
[4]
  pIC50: 6.32

## COc1cc(CN(C)C(=O)c2c(OCCCC3CCN(C(=O)OC(C)(C)C)CC3)c3ccccc3n(C)c2=O)cc(OC)c1
[1]
  pIC50: 7.72
[3]
  Papp: 29.5 ×10⁻⁶ cm/s
[2]
  pIC50: 4.72
[4]
  pIC50: 7.04
[5]
  solubility kinetic: 1.8 µg/mL (≈ 2.96 µM)

## CCOc1cc(CN(C)C(=O)c2c(OCCCC3CCN(C(=O)OC(C)(C)C)CC3)c3ccccc3n(C)c2=O)cc(OCC)c1
[1]
  pIC50: 7.29
[3]
  Papp: 27.5 ×10⁻⁶ cm/s
[2]
  pIC50: 4.82
[4]
  pIC50: 6.42
[5]
  solubility kinetic: < 0.08 µg/mL

## COc1cc(CN(C)C(=O)c2c(OCCCC3CCN(C(=O)OC(C)(C)C)CC3)c3cnccc3n(C)c2=O)cc(OC)c1
[1]
  pIC50: 6.47
[3]
  Papp: 26 ×10⁻⁶ cm/s
[2]
  pIC50: < 4.00
[4]
  pIC50: 5.80
[5]
  solubility kinetic: 33 µg/mL (≈ 54.2 µM)

## CN(Cc1cc(C(F)(F)F)cc(C(F)(F)F)c1)C(=O)c1c(OCCCC2CCN(C(=O)OC(C)(C)C)CC2)c2ccccc2n(C)c1=O
[1]
  pIC50: 8.11
[3]
  Papp: 1.1 ×10⁻⁶ cm/s
[2]
  pIC50: 5.47
[4]
  pIC50: 7.52
[5]
  solubility kinetic: < 0.16 µg/mL

## CN(Cc1cc(C(F)(F)F)cc(C(F)(F)F)c1)C(=O)c1c(N2CCCCC2)c2ccccc2n(C)c1=O
[2]
  pIC50: < 4.00
[4]
  pIC50: 4.96

## CC(C)CCOc1c(C(=O)N(C)Cc2cc(C(F)(F)F)cc(C(F)(F)F)c2)c(=O)n(C)c2ccccc12
[1]
  pIC50: 6.59
[2]
  pIC50: < 4.00
[4]
  pIC50: 6.46

## COc1cc(CN(C)C(=O)c2c(OCCCC3CCN(C(=O)OC(C)(C)C)CC3)c3cccnc3n(C)c2=O)cc(OC)c1
[1]
  pIC50: 7.49
[3]
  Papp: 24.1 ×10⁻⁶ cm/s
[2]
  pIC50: 5.00
[4]
  pIC50: 6.89
[5]
  solubility kinetic: 7.3 µg/mL (≈ 12 µM)

## COc1cc(CN(C)C(=O)c2c(OCCCC3CCN(C(=O)OC4(C)CC4)CC3)c3cccnc3n(C)c2=O)cc(OC)c1
[1]
  pIC50: 7.85
[3]
  Papp: 20 ×10⁻⁶ cm/s
[2]
  pIC50: 4.74
[4]
  pIC50: 6.52
[5]
  solubility kinetic: 16 µg/mL (≈ 26.4 µM)

## CCCOc1c(C(=O)N(C)Cc2cc(C(F)(F)F)cc(C(F)(F)F)c2)c(=O)n(C)c2ccccc12
[2]
  pIC50: < 4.00
[4]
  pIC50: 5.68

## S=C(S)OC1C[C@H]2C[C@@H]1[C@H]1CCC[C@@H]21 (some centres undefined)
[6]
  pIC50: < 4.00

## CN(Cc1cc(C(F)(F)F)cc(C(F)(F)F)c1)C(=O)c1c(N2CCC(OCc3ccccc3)C2)c2ccccc2n(C)c1=O (centres undefined)
[1]
  pIC50: 6.18
[2]
  pIC50: 4.82
[4]
  pIC50: 6.21

## CN(Cc1cc(C(F)(F)F)cc(C(F)(F)F)c1)C(=O)c1c(OCCOCc2ccccc2)c2ccccc2n(C)c1=O
[1]
  pIC50: 6.23
[2]
  pIC50: 4.66
[4]
  pIC50: 6.42

## COc1cc(CN(C)C(=O)c2c(OCCCC3CCN(C(=O)OC4(C)CC4)CC3)c3cccnc3n(C)c2=O)cc(C(F)(F)F)c1
[1]
  pIC50: 8.66
[7]
  Tmax: 0.83 h
Mus musculus [8]
  inhibition: Active
[3]
  Papp: 42.4 ×10⁻⁶ cm/s
Mus musculus [9]
  inhibition: inactive
Mus musculus [10]
  inhibition: inactive
[2]
  pIC50: 5.62
[11]
  AUC(0-t) at 24 h: 18000 ng·h/mL
[4]
  pIC50: 7.35
[12]
  Cmax: 6500 ng/mL
[13]
  AUC(0-t) at 24 h: 12000 ng·h/mL
[5]
  solubility kinetic: 0.79 µg/mL (≈ 1.23 µM)
[14]
  MRT: 3 h
[15]
  MRT: 9.4 h
Mus musculus [16]
  inhibition: Active
[17]
  Cmax: 700 ng/mL
[18]
  concentration at 24 h: 7 ng/mL
[19]
  Tmax: 8 h
[20]
  concentration at 24 h: 230 ng/mL

## CN(Cc1cc(C(F)(F)F)cc(C(F)(F)F)c1)C(=O)c1c(OCCCC(F)(F)F)c2ccccc2n(C)c1=O
[1]
  pIC50: 6.62
[2]
  pIC50: 4.60
[4]
  pIC50: 6.92

## CN(Cc1cc(C(F)(F)F)cc(C(F)(F)F)c1)C(=O)c1c(OCCCc2ccccc2)c2ccccc2n(C)c1=O
[1]
  pIC50: 6.92
[2]
  pIC50: 4.85
[4]
  pIC50: 6.68
